Laboratory results as given in ChEMBL document CHEMBL1155224, “Discovery of new inhibitors of resistant Streptococcus pneumoniae penicillin binding protein (PBP) 2x by structure-based virtual screening” (J Med Chem, 2009).
Substitutions are numbered along the chain they refer to. Calls of active or inactive are those of the source. The calls are words filed in the database; no cut-off is given here.

What was measured:
[1] = molecular target: T1, Penicillin-binding protein 2x (Streptococcus pneumoniae serotype 4 (strain ATCC BAA-334 / TIGR4)) (UniProt P14677); assay: (§1) Inhibition of penicillin-resistant Streptococcus pneumoniae 5204 PBP2X preincubated for 4 hrs before addition of substrate (R)-[2-(benzoylamino)propionylsulfanyl]acetic acid
T1 sequence (whole entry): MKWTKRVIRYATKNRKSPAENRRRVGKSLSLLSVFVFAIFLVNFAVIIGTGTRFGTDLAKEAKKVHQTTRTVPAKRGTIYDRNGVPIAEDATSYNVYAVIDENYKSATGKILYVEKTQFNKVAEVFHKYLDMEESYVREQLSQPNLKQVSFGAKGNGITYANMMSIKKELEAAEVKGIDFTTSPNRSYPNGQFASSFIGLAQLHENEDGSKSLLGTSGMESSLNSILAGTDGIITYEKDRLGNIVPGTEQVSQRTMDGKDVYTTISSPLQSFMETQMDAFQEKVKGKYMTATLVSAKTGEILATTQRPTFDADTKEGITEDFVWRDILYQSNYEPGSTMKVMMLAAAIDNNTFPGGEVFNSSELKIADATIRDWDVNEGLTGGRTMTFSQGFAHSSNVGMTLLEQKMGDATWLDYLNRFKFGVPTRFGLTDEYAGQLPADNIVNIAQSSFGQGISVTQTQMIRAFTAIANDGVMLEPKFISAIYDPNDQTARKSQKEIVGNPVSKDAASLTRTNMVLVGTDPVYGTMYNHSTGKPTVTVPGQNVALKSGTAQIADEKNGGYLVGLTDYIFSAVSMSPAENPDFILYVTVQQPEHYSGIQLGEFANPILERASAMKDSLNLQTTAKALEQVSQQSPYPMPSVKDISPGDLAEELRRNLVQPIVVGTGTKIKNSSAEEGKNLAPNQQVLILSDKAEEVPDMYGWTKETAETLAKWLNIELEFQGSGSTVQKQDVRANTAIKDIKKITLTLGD
In short: (§2)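 0.6 μM 5204-PBP2x preincubated 4 h at 25 °C with inhibitor in 10 mM sodium phosphate pH 7.0, 70 mM D-alanine, 0.01 mg/mL BSA, 1% DMF, 0.01% Triton X-100. Assays were run in triplicate, and IC50 was fitted from residual activity versus decreasing inhibitor concentrations.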

[2] = molecular target: T2, Penicillin-binding protein 2X (Streptococcus pneumoniae R6) (UniProt P59676); assay: (§3) Inhibition of penicillin-sensitive Streptococcus pneumoniae R6 PBP2X preincubated for 1 hr before addition of substrate (R)-[2-(benzoylamino)propionylsulfanyl]acetic acid
T2 sequence (whole entry): T1 sequence (whole entry) with T385M
In short: (§4)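 Compounds taken from 100 mM DMF stocks (1% DMF final) and preincubated with 0.09 μM R6-PBP2x in 10 mM sodium phosphate pH 7.0 with 0.01 mg/mL BSA, 60 min, 25 °C. Spontaneous hydrolysis without enzyme measured. Triplicates. IC50 fitted from residual activity versus decreasing inhibitor concentration, with 0.01% Triton X-100.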

[3] = molecular target: T1, Penicillin-binding protein 2x (Streptococcus pneumoniae serotype 4 (strain ATCC BAA-334 / TIGR4)); assay: Inhibition of penicillin-resistant Streptococcus pneumoniae 5204 PBP2X assessed as residual activity at 100 uM preincubated for 1 hr before addition of substrate (R)-[2-(benzoylamino)propionylsulfanyl]acetic acid
[4] = Inhibition of Streptococcus pneumoniae PBP1B after 60 mins by SDS-PAGE; details: read-out: IC50
In short: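 Test compounds incubated with 0.7 μM PBP1b in 10 mM sodium phosphate pH 7.0 for 60 min at 30 °C. Remaining active enzyme counter-labeled with 10 μM fluorescein-labeled ampicillin for 20 min. Reaction stopped, proteins separated by SDS-PAGE and read by fluorescence imaging with background subtracted.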

[5] = molecular target: T1, Penicillin-binding protein 2x (Streptococcus pneumoniae serotype 4 (strain ATCC BAA-334 / TIGR4)); assay: Inhibition of penicillin-resistant Streptococcus pneumoniae 5204 PBP2X; in short: as §2
[6] = molecular target: Penicillin-binding protein 2x (Streptococcus pneumoniae serotype 4 (strain ATCC BAA-334 / TIGR4), UniProt P14677); assay: as §1; in short: as §2
[7] = molecular target: T3, Penicillin-binding protein 2X (Streptococcus pneumoniae R6, UniProt P59676); assay: as §3; in short: as §4
T3 sequence (P59676 whole entry): T1 sequence (whole entry) with T385M

SMILES | Activity [1] | Activity [2] | further results
CCC1C(=O)N2CC1CC(OC)=C2C(=O)O (stereo not given) | Active | Active | –
C[C@@H](O)[C@H]1C(=O)N2C(C(=O)O)=C(S[C@@H]3CN[C@H](C(=O)N(C)C)C3)[C@H](C)[C@H]12 | Active | Active | –
CC(=N)N1CC[C@H](SC2=C(C(=O)O)N3C(=O)[C@H]([C@@H](C)O)[C@H]3C2)C1 | Active | Active | –
O=C(O)c1cc(-c2ccc(/C=C3\S/C(=N\c4ccccc4)N(c4ccccc4)C3=O)o2)ccc1Cl | inactive | inactive | –
N[C@@H](C(=O)N[C@@H]1C(=O)N2C(C(=O)O)=C(Cl)CC[C@H]12)c1ccccc1 | Active | Active | –
O=C(COc1ccccc1)N[C@H]1CON([C@@]2(C(=O)O)CCC(=O)O2)C1=O | Active | Active | –
Nc1cc(SCSC2=C(C(=O)O)N3C(=O)[C@@H](NC(=O)/C(=N/O)c4nc(N)sc4Cl)[C@H]3SC2)nc(N)n1 | Active | Active | –
CC1(C)S[C@@H]2[C@H](NC(=O)[C@H](N)c3ccc(O)cc3)C(=O)N2[C@H]1C(=O)O | Active | Active | –
Cc1cc(Cl)ccc1NC(=O)Nc1c(Oc2ccc(Cl)cc2)ccc(Cl)c1S(=O)(=O)O | – | – | Activity [3]: 50%; IC50 [4]: 259 µM; Activity [5]: Active; IC50 [6]: 71 µM; IC50 [7]: 336 µM
CCn1c2ccccc2c2cc(/C=C3\S/C(=N\c4ccccc4)N(C(C(=O)O)c4ccccc4)C3=O)ccc21 (stereo not given) | inactive | inactive | –
CCn1c2ccccc2c2cc(/C=C3\S/C(=N\C(Cc4ccccc4)C(=O)O)N(c4ccccc4)C3=O)ccc21 (stereo not given) | inactive | inactive | –
CCO/N=C(\C(=O)NC1C(=O)N2C(C(=O)[O-])=CC(/C=C/Sc3cc[n+](C)cc3)SC12)c1nsc(N)n1 (stereo not given) | Active | Active | –
CO[C@H]1CCC[C@H]2C1=C(C(=O)O)N1C(=O)[C@H]([C@@H](C)O)[C@@H]21 | Active | Active | –
CC/C=C(\C(=O)N[C@@H]1C(=O)N2C(C(=O)O)=C(COC(N)=O)CS[C@H]12)c1csc(N)n1 | Active | Active | –
CC(=O)C[n+]1ccc(SCC2=C(C(=O)[O-])N3C(=O)[C@@H](NC(=O)/C(=N/OC4CCCC4)c4csc(N)n4)[C@H]3SC2)cc1 | Active | Active | –
O=C(Cc1cccs1)N[C@@H]1C(=O)N2C(C(=O)O)=C(/C=C/c3ccc([N+](=O)[O-])cc3[N+](=O)[O-])CS[C@H]12 | Active | Active | –
C[C@@H](O)[C@H]1C(=O)N2C(C(=O)O)=C([C@H]3CCCO3)S[C@H]12 | Active | Active | –
C[C@@H](O)[C@H]1C(=O)N2C(C(=O)[O-])=C(SC3Cn4cnc[n+]4C3)[C@H](C)[C@H]12 (stereo not given in full) | Active | Active | –
CC(=O)NC1CON(C2(C(=O)O)CCC(=O)O2)C1=O (stereo not given) | Active | Active | –
COc1c(N2CCNC(C)C2)c(F)cc2c(=O)c(C(=O)O)cn(C3CC3)c12 (stereo not given) | Active | Active | –
NCCSCc1cnccc1SC1=C(C(=O)O)N2C(=O)[C@@H](NC(=O)/C(=N\O)c3nc(N)sc3Cl)[C@H]2SC1 | Active | Active | –

SMILES | Activity [1] | Activity [2] | further results
CO/N=C(\C(=O)N[C@@H]1C(=O)N2C(C(=O)O)=C(COC(C)=O)CS[C@H]12)c1csc(N)n1 | Active | Active | –
C[C@H]1COc2c(N3CCN(C)CC3)c(F)cc3c(=O)c(C(=O)O)cn1c23 | Active | Active | –
CCO/N=C(\C(=O)N[C@@H]1C(=O)N2C(C(=O)[O-])=C(C[n+]3cccc4c3ncn4CCCNC)CS[C@H]12)c1nsc(N)n1 | Active | Active | –
CCn1c2ccccc2c2cc(/C=C3\S/C(=N\c4ccccc4)N(C(C(=O)O)C(C)C)C3=O)ccc21 (stereo not given) | inactive | inactive | –
C[C@@H](NC(=O)c1ccccc1)C(=O)SCC(=O)O | Active | Active | –
Cc1cc(SCC2=C(C(=O)[O-])N3C[C@@H](NC(=O)CSc4c(Cl)cc(/C=C/C(=O)NCC(=O)[O-])cc4Cl)[C@H]3SC2)cc(C)[n+]1CCC[N+]1(C)CCOCC1 | Active | Active | –
CO/N=C(\C(=O)N[C@@H]1C(=O)N2C(C(=O)O)=C(COC(N)=O)CS[C@H]12)c1ccco1 | Active | Active | –
CC(NC(=O)C(C)NC(=O)CCCCCN)C(=O)O (stereo not given) | inactive | inactive | –
CO/N=C(\C(=O)N[C@@H]1C(=O)N2C(C(=O)O)=C(CSc3nc(=O)c(O)nn3C)CS[C@H]12)c1csc(N)n1 | Active | Active | –
N[C@@H](C(=O)N[C@@H]1C(=O)N2C(C(=O)O)=C(Cl)CS[C@H]12)c1ccccc1 | Active | Active | –
CC=CC1=C(C(=O)O)N2C(=O)[C@@H](NC(=O)[C@H](N)c3ccc(O)cc3)[C@H]2SC1 | Active | Active | –
C[C@H]1NCc2cc(-c3ccc4c(=O)c(C(=O)O)cn(C5CC5)c4c3OC(F)F)ccc21 | Active | Active | –
C[C@@H](O)[C@H]1C(=O)N2C(C(=O)O)=C(SC3CN(C4=NCCS4)C3)[C@H](C)[C@H]12 | Active | Active | –
Nc1nc(/C(=N/O)C(=O)N[C@@H]2C(=O)N3C(C(=O)O)=C(/C=C4\CCN([C@@H]5CCNC5)C4=O)CS[C@H]23)ns1 | Active | Active | –
C=CC1=C(C(=O)O)N2C(=O)[C@@H](NC(=O)/C(=N\O)c3csc(N)n3)[C@H]2SC1 | Active | Active | –
C[C@@H](O)[C@H]1C(=O)N2C(C(=O)O)=C(SCCNC=N)C[C@H]12 | Active | Active | –
COCC1=C(C(=O)O)N2C(=O)[C@@H](NC(=O)/C(=N\OC)c3csc(N)n3)[C@H]2SC1 | Active | Active | –
CC(=O)OCC1=C(C(=O)O)N2C(=O)[C@@H](NC(=O)Cc3cccs3)[C@H]2SC1 | Active | Active | –
CO/N=C(\C(=O)N[C@@H]1C(=O)N2C(C(=O)OCOC(=O)C(C)(C)C)=C(/C=C\c3scnc3C)CS[C@H]12)c1csc(N)n1 | Active | Active | –
CC1(C)S[C@@H]2[C@H](NC(=O)[C@H](N)c3ccccc3)C(=O)N2[C@H]1C(=O)O | Active | Active | –
